Assay results published in ChEMBL document CHEMBL3745658, “An Orally Bioavailable, Indole-3-glyoxylamide Based Series of Tubulin Polymerization Inhibitors Showing Tumor Growth Inhibition in a Mouse Xenograft Model of Head and Neck Cancer” (J Med Chem, 2015).
Converted amounts (≈) assume the structure as drawn. The source made the active and inactive calls. The calls are words filed in the database; no cut-off is given here.

Key:
[1] = test system: FaDu; assay: Cytotoxicity against human FADU cells assessed as reduction in cell viability after 72 hrs by MTT assay; assay type: functional; settings: read-out: LC50 (the source's name)
[2] = Metabolic stability in CD-1 mouse liver microsomes assessed as half life at 1 uM preincubated for 5 mins before addition of NADPH by LC-MS/MS method; assay type: ADME
[3] = Solubility in 2% DMSO containing 50 mM potassium phosphate buffer solution at pH 7.4 by dynamic light scattering method; settings: 50 mM potassium phosphate buffer with 2% DMSO
[4] = test system: MES-SA/Dx5; assay: Cytotoxicity against multidrug resistant human MES-SA/Dx5 cells assessed as reduction in cell viability after 72 hrs by MTT assay; assay type: functional, cell-based
Outline: (§1)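 Cells plated at an appropriate density and left 24 h to attach, then dosed in triplicate with compound diluted from 10 mM DMSO stocks into full growth medium (added at 2× final concentration). After 72 h, cells PBS-washed and given MTT (0.5 mg/mL in PBS) for 45−60 min. Formazan dissolved in 0.1 M HCl/2-propanol, A570 read (650 nm reference). Viability normalised to DMSO control; LC50 by nonlinear regression.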

[5] = Apparent permeability from apical to basolateral side in human Caco2 cells at 10 uM at pH 7.4 after 60 mins by mass spectrometry; settings: Caco-2, pH 7.4
[6] = Efflux ratio of apparent permeability from basolateral to apical side over apical to basolateral side in human Caco2 cells; settings: Caco-2
[7] = test system: SH-SY5Y; assay: Cytotoxicity against human SH-SY5Y cells assessed as reduction in cell viability after 72 hrs by MTT assay; assay type: functional, cell-based; outline: as §1
[8] = test system: SK-MEL-28; assay: Cytotoxicity against human SK-MEL-28 cells assessed as reduction in cell viability after 72 hrs by MTT assay; assay type: functional, cell-based; outline: as §1
[9] = molecular target: T1, Tubulin (Sus scrofa) (UniProt P02554+P02550); assay: Displacement of [3H]-paclitaxel from biotinylated porcine tubulin after 25 mins by competitive binding assay; assay type: protein assay
Outline: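 Biotinylated porcine tubulin precoupled to SPA beads for 30 min at 4 °C, then 0.05 μM [3H]-paclitaxel and test compound added in G-PEM with 1 mM GTP, 3% DMSO, duplicate wells, 25 min at rt. Nonspecific binding taken with 1000-fold unlabeled excess. IC50 from seven-point semilog curves, four-parameter fit.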

[10] = test system: SCC-4; assay: Cytotoxicity against human SCC4 cells assessed as reduction in cell viability after 72 hrs by MTT assay; assay type: functional, cell-based; outline: as §1
[11] = molecular target: T2, Tubulin (Sus scrofa, UniProt P02554+P02550); assay: (§2) Displacement of [3H]-colchicine from biotinylated porcine tubulin after 2 hrs by competitive binding assay; assay type: protein assay
Outline: (§3)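 Biotinylated porcine tubulin (750 ng/well) with 0.1 μM [3H]-colchicine and test compound in G-PEM with 1 mM GTP, 3% DMSO, duplicate wells, 2 h at 37 °C. Streptavidin SPA beads then added for 45 min at 37 °C. Nonspecific binding taken with 1000-fold unlabeled excess. IC50 from seven-point semilog curves, four-parameter fit.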

[12] = molecular target: T1, Tubulin (Sus scrofa); assay: Displacement of [3H]-vinblastine from biotinylated porcine tubulin after 15 mins by competitive binding assay; assay type: protein assay
Outline: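 Biotinylated porcine tubulin, 0.2 μM [3H]-vinblastine, SPA beads and test compound combined together in G-PEM with 1 mM GTP, 3% DMSO, duplicate wells, 15 min at rt before counting. Nonspecific binding taken with 1000-fold unlabeled excess. IC50 from seven-point semilog curves, four-parameter fit.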

[13] = molecular target: T2, Tubulin; assay: Inhibition of porcine brain tubulin polymerization assessed as reduction in GTP-induced microtubule assembly after 60 mins by OD340 method
[14] = test system: MES-SA; assay: Cytotoxicity against human MES-SA cells assessed as reduction in cell viability after 72 hrs by MTT assay; assay type: functional, cell-based; outline: as §1
[15] = molecular target: T1, Tubulin (Sus scrofa); assay: as §2; assay type: protein assay; outline: as §3
[16] = Solubility in 2% DMSO containing 50 mM potassium phosphate buffer solution pH 7.4 at 10 uM by dynamic light scattering method; settings: pH 7.4, 10 µM

SMILES | CC50 [1] [µM] | further results
COc1ccc(NC(=O)C(=O)c2cn(C(C)C)c3c(Cl)cccc23)cn1 | 10.2 | 
COc1ccc(NC(=O)C(=O)c2cn(C(C)C)c3cc(Cl)ccc23)cn1 | 1.77 | 
CC(C)n1cc(C(=O)C(=O)Nc2cccnc2)c2ccccc21 | > 10 | 
COc1ccc(NC(=O)C(=O)c2cn(CCOC(C)C)c3ccccc23)cn1 | 0.211 | half-life at 1 µM [2]: 23 min
COc1nc(NC(=O)C(=O)c2cn(C(C)C)c3ccccc23)ns1 | > 10 | 
CCc1cc(C(=O)C(=O)Nc2ccc(OC)nc2)c2ccccn12 | 0.11 | 
COc1ccc(NC(=O)C(=O)c2cn(C(C)(C)COCC(=O)O)c3ccccc23)cn1 | > 10 | solubility kinetic [3]: > 200 µM
COCCn1cc(C(=O)C(=O)Nc2ccc(OC(C)(C)C)nc2)c2ccccc21 | 0.858 | 
CC(=O)O[C@H]1C(=O)[C@@]2(C)[C@H]([C@H](OC(=O)c3ccccc3)[C@]3(O)C[C@H](OC(=O)[C@H](O)[C@@H](NC(=O)c4ccccc4)c4ccccc4)C(C)=C1C3(C)C)[C@]1(OC(C)=O)CO[C@@H]1C[C@@H]2O |  | Activity [4]: inactive
COc1ncc(NC(=O)C(=O)c2cn(C(C)C)c3ccccc23)cn1 | 0.171 | Papp A→B at 1 h, 10 µM [5]: 39.8 ×10⁻⁶ cm/s; efflux ratio [6]: 1; half-life at 1 µM [2]: 5 min
COc1ccc(NC(=O)C(=O)c2cn(CC3CCO3)c3ccccc23)cn1 (stereo not drawn) | 0.686 | 
COc1ccc(NC(=O)C(=O)c2cn(CC(C)(C)OC)c3ccccc23)cn1 | > 10 | 
COC(=O)CCn1cc(C(=O)C(=O)Nc2ccc(OC)nc2)c2ccccc21 | 0.168 | 
COc1nsc(NC(=O)C(=O)c2cn(C(C)C)c3ccccc23)n1 | 10.4 | 
COc1ccc(NC(=O)C(=O)c2cn(C(C)C)c3ccccc23)cc1OC | > 10 | 
COCCn1cc(C(=O)C(=O)Nc2ccc(OC)cc2)c2ccccc21 | 0.059 | 
CCOC(=O)COc1ccc(NC(=O)C(=O)c2cn(CCOC)c3ccccc23)cn1 | > 10 | 
COc1ccc(NC(=O)C(=O)c2cn(C(C)C)c3ccc(Cl)cc23)cn1 | > 10 | 
CC(C)n1cc(C(=O)C(=O)Nc2ccc(OC(F)(F)F)cc2)c2ccccc21 | 8.93 | 
COc1ccc(NC(=O)C(=O)c2cn(C(C)C)c3ccncc23)cn1 | > 10 | 
COc1ccc(NC(=O)C(=O)c2cn(CCC(=O)O)c3ccccc23)cn1 | > 10 | solubility kinetic [3]: > 200 µM

SMILES | CC50 [1] [µM] | further results
COCCn1cc(C(=O)C(=O)Nc2ccc(OC)nc2)c2cccnc21 | 0.027 | Activity [7]: Active; Activity [4]: Active; Activity [8]: Active; Activity [9]: inactive; Activity [10]: Active; IC50 [11]: 0.94 µM; Activity [12]: inactive; IC50 [13]: 2.6 µM; Activity [14]: Active
CCn1cc(C(=O)C(=O)Nc2ccncc2)c2ccccc21 | > 10 | 
COc1ccc(NC(=O)C(=O)c2cn(C(C)C)c3ncccc23)cn1 | 0.126 | Activity [9]: inactive; Activity [12]: inactive
COc1ccc(NC(=O)C(=O)c2cn(C(C)C)c3cccc(OC)c23)cn1 | 7.78 | 
COCCn1cc(C(=O)C(=O)Nc2ccncc2)c2ccccc21 | > 10 | 
CC(=O)O[C@@]12CO[C@@H]1C[C@H](O)[C@@]1(C)C(=O)[C@H](O)C3=C(C)[C@@H](OC(=O)[C@H](O)[C@@H](NC(=O)OC(C)(C)C)c4ccccc4)C[C@@](O)([C@@H](OC(=O)c4ccccc4)[C@H]21)C3(C)C |  | Activity [9]: Active; Activity [15]: inactive; Activity [12]: Active
CCn1cc(C(=O)C(=O)Nc2ccc(OC)nc2)c2ccccc21 | 0.219 | solubility [16]: soluble; solubility kinetic [3]: 10 µM (≈ 3.23 µg/mL); Activity [9]: inactive; Activity [12]: Active
CCOc1ccc(NC(=O)C(=O)c2cn(C(C)C)c3ccccc23)cn1 | 0.175 | 
COc1ccc(NC(=O)C(=O)c2cc(C(C)C)n3ccccc23)cn1 | 0.16 | solubility [16]: soluble; solubility kinetic [3]: 10 µM (≈ 3.37 µg/mL); Activity [9]: inactive; half-life at 1 µM [2]: < 5 min; Activity [12]: inactive
COCCn1cc(C(=O)C(=O)Nc2ccc(OCC(=O)O)nc2)c2ccccc21 | > 10 | solubility kinetic [3]: > 200 µM
COc1ccc(NC(=O)C(=O)c2cn(C(C)C)c3cnccc23)cn1 | > 10 | 
CCCCn1cc(C(=O)C(=O)Nc2ccc(OC)nc2)c2ccccc21 | 0.018 | 
COCCn1cc(C(=O)C(=O)Nc2ccc(OC(F)(F)F)cc2)c2ccccc21 | 0.487 | Activity [9]: inactive; Activity [12]: Active
COCCn1cc(C(=O)C(=O)Nc2ccc(OC)nc2)c2cc(OC)ccc21 | > 10 | 
COc1ccc(NC(=O)C(=O)c2cn(C(C)C)c3c(OC)cccc23)cn1 | > 10 | 
COc1cc2c(c(OC)c1OC)-c1ccc(OC)c(=O)cc1[C@@H](NC(C)=O)CC2 |  | Activity [4]: inactive
COc1ccc(NC(=O)C(=O)c2cn(CC(C)C)c3ccccc23)cn1 | 0.317 | 
COc1cc([C@@H]2c3cc4c(cc3[C@H](O)[C@H]3COC(=O)[C@H]23)OCO4)cc(OC)c1OC |  | Activity [15]: Active
CCn1cc(C(=O)C(=O)Nc2ccnc(OC)c2)c2ccccc21 | 4.18 | 
COc1ccc2c(c1)c(C(=O)C(=O)Nc1ccc(OC)nc1)cn2C(C)C | > 10 | 
COCCn1cc(C(=O)C(=O)Nc2cnc(OC)nc2)c2ccccc21 | 0.055 | 

SMILES | CC50 [1] [µM] | further results
CC(C)Oc1ccc(NC(=O)C(=O)c2cn(C(C)C)c3ccccc23)cn1 | 0.408 | half-life at 1 µM [2]: 66 min
COCCn1cc(C(=O)C(=O)Nc2ccc(OC)nc2)c2ccccc21 | 0.017 | Activity [7]: Active; Activity [4]: Active; Activity [8]: Active; Activity [10]: Active; half-life at 1 µM [2]: 11 min; Activity [14]: Active
COc1ccc(NC(=O)C(=O)c2cn(C(C)C)c3ccccc23)cc1 | 0.181 | 
COCCn1cc(C(=O)C(=O)Nc2ccc(C(F)(F)F)nc2)c2ccccc21 | > 10 | 
COc1cc(NC(=O)C(=O)c2cn(C(C)C)c3ccccc23)ccn1 | 1.75 | 
COCCn1cc(C(=O)C(=O)Nc2ccnc(OC)c2)c2ccccc21 | 0.235 | 
COc1ccc(NC(=O)C(=O)c2cn(C3CCCC3)c3ccccc23)cn1 | 0.37 | 
CCC(C)n1cc(C(=O)C(=O)Nc2ccc(OC)nc2)c2ccccc21 (stereo not drawn) | 0.068 | 
COc1ccc(NC(=O)C(=O)c2cn(C(C)C)c3ccccc23)nn1 | 2.27 | 
CC(C)n1cc(C(=O)C(=O)Nc2ccncc2)c2ccccc21 | > 10 | 
COc1ccc(NC(=O)C(=O)c2cn(C(C)C)c3ccc(Cl)cc23)cc1 | > 10 | 
COc1ccc(NC(=O)C(=O)c2cn(C(C)C)c3cccc(Cl)c23)cn1 | 2.13 | 
CC(C)n1cc(C(=O)C(=O)Nc2ccc(C(F)(F)F)nc2)c2ccccc21 | > 10 | 
COc1ccc(NC(=O)C(=O)c2cn(C(C)C)c3cccnc23)cn1 | > 10 | 
CC[C@]1(O)C[C@@H]2CN(CCc3c([nH]c4ccccc34)[C@@](C(=O)OC)(c3cc4c(cc3OC)N(C)[C@H]3[C@@](O)(C(=O)OC)[C@H](OC(C)=O)[C@]5(CC)C=CCN6CC[C@]43[C@@H]65)C2)C1 |  | Activity [4]: inactive
COCCc1cc(C(=O)C(=O)Nc2ccc(OC)nc2)c2ccccn12 | 0.036 | half-life at 1 µM [2]: 6 min
COCC(C)(C)n1cc(C(=O)C(=O)Nc2ccc(OC)nc2)c2ccccc21 | 0.137 | Activity [7]: Active; Activity [4]: Active; Activity [8]: Active; solubility [16]: soluble; solubility kinetic [3]: 10 µM (≈ 3.81 µg/mL); Activity [9]: inactive; Activity [10]: Active; half-life at 1 µM [2]: 16 min; IC50 [11]: 2.5 µM; Activity [12]: Active; IC50 [13]: 7.8 µM; Activity [14]: Active
COc1ccc2c(C(=O)C(=O)Nc3ccc(OC)nc3)cn(C(C)C)c2c1 | > 10 | 
COCCn1cc(C(=O)C(=O)Nc2ccc(OC)nc2)c2cc(Cl)ccc21 | > 10 | 
COCCc1cc(C(=O)C(=O)Nc2ccc(OC(F)(F)F)cc2)c2ccccn12 | 0.758 | 
